Assay [1] has as its target Serine/threonine-protein kinase 16 (Homo sapiens, UniProt O75716). The experiment in a line: Inhibition of recombinant full length His-tagged human STK16 expressed in baculovirus expression system by FRET assay.
Assay [2] deals with Receptor-interacting serine/threonine-protein kinase 2 (Homo sapiens) (UniProt O43353). The experiment in a line: Inhibition of recombinant His-tagged human RIPK2 catalytic domain (1 to 299 residues) expressed in baculovirus expression system at 1 uM by FRET assay relative to control. An outline of the steps:
(§1)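 Single-concentration screen at 1 μM in Life Technologies SelectScreen, across a 220-kinase panel. Z′-LYTE format measures phosphorylation of a labeled peptide by FRET. Results are reported as percent inhibition.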

Assay [3] addresses Calcium/calmodulin-dependent protein kinase type 1 (Homo sapiens) (UniProt Q14012). The experiment in a line: Inhibition of recombinant full length His-tagged human CaMK1 expressed in baculovirus expression system at 1 uM by FRET assay relative to control.
Assay [4] has as its target Serine/threonine-protein kinase 3 (Homo sapiens) (UniProt Q13188). The experiment in a line: Inhibition of recombinant full length GST-tagged human MST2 expressed in baculovirus at 1 uM by FRET assay relative to control. The method in brief: as §1
In assay [5] the target is Serine/threonine-protein kinase PAK 4 (Homo sapiens, UniProt O96013). The experiment in a line: Inhibition of recombinant GST-tagged human PAK4 catalytic domain expressed in baculovirus expression system by FRET assay.
For assay [6], the target named is Ephrin type-B receptor 3 (Homo sapiens) (UniProt P54753). The experiment in a line: Inhibition of recombinant GST-tagged human EphB3 cytoplasmic domain expressed in baculovirus expression system at 1 uM by FRET assay relative to control. The method in brief:
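Single-point screen at 1 μM compound in a 220-kinase panel run by Life Technologies (SelectScreen). Z′-LYTE format: phosphorylation of a labeled peptide substrate read by FRET. Values are reported as percent inhibition.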

The target in assay [7] is Death-associated protein kinase 3 (Homo sapiens) (UniProt O43293). The experiment in a line: Inhibition of recombinant full length GST-tagged human ZIPK expressed in baculovirus expression system at 1 uM by FRET assay relative to control.
The subject of assay [8] is Mus musculus. The experiment in a line: In-vivo inhibition of DLK in PS2APP mouse model assessed as reduction in phosphorylated c-jun level in cortical lysate at 15 mg/kg, po administered as single dose after 6 hrs by Western blot analysis relative to control. The format is functional. An outline of the steps: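 Homozygous PS2APP mice aged 9–10 months got one oral dose of 15 mg/kg as an MCT suspension, or vehicle; n = 7–8 per group. At 6 h: terminal plasma by cardiac puncture under deep anaesthesia, then PBS perfusion. Left cortex frozen at −80 °C and homogenised in 10 volumes RIPA. p-c-Jun read by Western blot with a GAPDH control, compared with vehicle (Dunnett's test).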

Assay [9] has as its system Mus musculus. The experiment in a line: In-vivo inhibition of DLK in PS2APP mouse model assessed as reduction in phosphorylated c-jun level in cortical lysate at 15 mg/kg, po administered as single dose after 6 hrs by Western blot analysis. The format is functional, organism-based. Background: Immunoblotting shows a protein as a band on a membrane.
Assay [10] addresses Serine/threonine-protein kinase Nek9 (Homo sapiens) (UniProt Q8TD19). The experiment in a line: Inhibition of recombinant full length GST-tagged human NEK9 catalytic domain expressed in baculovirus expression system at 1 uM by FRET assay relative to control.
For assay [11], the system named is Mus musculus. The experiment in a line: Down regulation of phosphorylated JNK level in cortical lysate of PS2APP mouse model at 15 to 50 mg/kg, po administered as single dose after 6 hrs by Western blot analysis. In kind it is functional, organism-based.
In assay [12] the test system is Mus musculus. The experiment in a line: In-vivo inhibition of DLK in PS2APP mouse model assessed as reduction in phosphorylated c-jun level in cortical lysate at 50 mg/kg, po administered as single dose after 6 hrs by Western blot analysis. The format is functional, organism-based.
The target of assay [13] is T1, Mitogen-activated protein kinase kinase kinase 12 (Homo sapiens, UniProt Q12852).
T1 sequence (Q12852 whole entry): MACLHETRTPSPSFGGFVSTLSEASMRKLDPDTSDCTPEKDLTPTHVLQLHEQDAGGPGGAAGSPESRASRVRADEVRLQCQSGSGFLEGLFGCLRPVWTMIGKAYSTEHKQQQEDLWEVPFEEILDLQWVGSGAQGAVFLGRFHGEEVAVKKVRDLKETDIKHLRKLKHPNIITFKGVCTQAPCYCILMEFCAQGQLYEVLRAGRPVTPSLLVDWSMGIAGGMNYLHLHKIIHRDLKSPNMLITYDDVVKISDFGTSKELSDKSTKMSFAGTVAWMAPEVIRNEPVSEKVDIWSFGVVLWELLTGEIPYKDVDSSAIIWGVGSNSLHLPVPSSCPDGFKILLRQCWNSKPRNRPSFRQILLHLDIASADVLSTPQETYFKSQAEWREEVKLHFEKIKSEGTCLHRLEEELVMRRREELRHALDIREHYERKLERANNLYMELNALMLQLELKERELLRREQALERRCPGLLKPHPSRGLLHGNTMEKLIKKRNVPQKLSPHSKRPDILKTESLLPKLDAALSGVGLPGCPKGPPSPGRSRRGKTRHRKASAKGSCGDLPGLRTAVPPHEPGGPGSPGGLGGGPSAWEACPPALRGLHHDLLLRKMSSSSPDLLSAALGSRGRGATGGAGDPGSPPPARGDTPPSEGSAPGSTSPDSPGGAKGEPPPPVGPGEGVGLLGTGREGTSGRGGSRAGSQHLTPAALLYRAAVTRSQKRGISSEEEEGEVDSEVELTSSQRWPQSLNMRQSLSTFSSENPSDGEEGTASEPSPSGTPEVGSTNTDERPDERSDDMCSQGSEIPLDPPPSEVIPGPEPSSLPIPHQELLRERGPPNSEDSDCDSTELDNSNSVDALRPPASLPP
The experiment in a line: Inhibition of doxycycline inducible human DLK transfected in HEK293 cells assessed as JNK phosphorylation after […] in presence of 10% bovine serum by Hoechst-33342 staining-based assay. The format is cell-based.

The target of assay [14] is Calcium/calmodulin-dependent protein kinase type IV (Homo sapiens) (UniProt Q16566). The experiment in a line: Inhibition of recombinant full length GST-tagged human CamK4 expressed in Escherichia coli at 1 uM by FRET assay relative to control.
In assay [15] the target is Casein kinase I isoform gamma-2 (Homo sapiens) (UniProt P78368). The experiment in a line: Inhibition of CK1gamma2 (unknown origin) at 1 uM by FRET assay relative to control.
Assay [16] concerns the target Macrophage colony-stimulating factor 1 receptor (Homo sapiens, UniProt P07333). The experiment in a line: Inhibition of recombinant His-tagged human CSF1R cytoplasmic domain (538 to 910 residues) expressed in baculovirus expression system by FRET assay.
The target of assay [17] is Serine/threonine-protein kinase PAK 1 (Homo sapiens) (UniProt Q13153). The experiment in a line: Inhibition of recombinant full length GST-tagged human PAK1 expressed in baculovirus expression system at 1 uM by FRET assay relative to control.
In assay [18] the target is Ephrin type-A receptor 7 (Homo sapiens, UniProt Q15375). The experiment in a line: Inhibition of recombinant GST-tagged human EphA7 cytoplasmic domain expressed in baculovirus expression system by FRET assay.
Chain of Ephrin type-A receptor 7 (Q15375 whole entry, the tested form may be a part): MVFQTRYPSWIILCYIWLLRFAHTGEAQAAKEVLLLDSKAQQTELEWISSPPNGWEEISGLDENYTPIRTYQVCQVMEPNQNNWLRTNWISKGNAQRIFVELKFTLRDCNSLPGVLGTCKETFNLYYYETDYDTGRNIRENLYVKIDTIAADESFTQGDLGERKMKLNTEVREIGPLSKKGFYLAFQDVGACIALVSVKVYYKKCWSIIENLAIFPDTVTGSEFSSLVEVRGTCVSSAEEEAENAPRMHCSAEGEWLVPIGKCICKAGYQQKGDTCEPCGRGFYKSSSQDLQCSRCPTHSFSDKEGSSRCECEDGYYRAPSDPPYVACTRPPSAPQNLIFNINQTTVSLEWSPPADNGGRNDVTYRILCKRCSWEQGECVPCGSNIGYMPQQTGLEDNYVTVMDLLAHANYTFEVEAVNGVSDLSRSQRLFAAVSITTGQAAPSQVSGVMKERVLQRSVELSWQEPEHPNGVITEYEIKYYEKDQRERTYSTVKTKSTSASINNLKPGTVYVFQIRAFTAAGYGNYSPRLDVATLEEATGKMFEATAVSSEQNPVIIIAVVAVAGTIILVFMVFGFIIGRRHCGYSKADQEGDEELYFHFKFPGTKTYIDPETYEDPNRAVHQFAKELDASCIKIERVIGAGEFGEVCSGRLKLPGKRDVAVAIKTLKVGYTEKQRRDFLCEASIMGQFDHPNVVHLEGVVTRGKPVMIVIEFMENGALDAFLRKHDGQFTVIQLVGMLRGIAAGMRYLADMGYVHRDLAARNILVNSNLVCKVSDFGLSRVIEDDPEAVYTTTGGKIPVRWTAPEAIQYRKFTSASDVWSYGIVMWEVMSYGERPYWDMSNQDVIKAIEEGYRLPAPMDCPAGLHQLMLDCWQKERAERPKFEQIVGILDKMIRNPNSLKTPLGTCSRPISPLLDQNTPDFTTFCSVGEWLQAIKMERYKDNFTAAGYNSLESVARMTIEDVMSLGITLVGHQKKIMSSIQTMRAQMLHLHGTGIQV
For assay [19], the target named is Myotonin-protein kinase (Homo sapiens, UniProt Q09013). The experiment in a line: Inhibition of full length recombinant human DMPK expressed in baculovirus expression system by FRET assay.
Chain of Myotonin-protein kinase (Q09013 whole entry): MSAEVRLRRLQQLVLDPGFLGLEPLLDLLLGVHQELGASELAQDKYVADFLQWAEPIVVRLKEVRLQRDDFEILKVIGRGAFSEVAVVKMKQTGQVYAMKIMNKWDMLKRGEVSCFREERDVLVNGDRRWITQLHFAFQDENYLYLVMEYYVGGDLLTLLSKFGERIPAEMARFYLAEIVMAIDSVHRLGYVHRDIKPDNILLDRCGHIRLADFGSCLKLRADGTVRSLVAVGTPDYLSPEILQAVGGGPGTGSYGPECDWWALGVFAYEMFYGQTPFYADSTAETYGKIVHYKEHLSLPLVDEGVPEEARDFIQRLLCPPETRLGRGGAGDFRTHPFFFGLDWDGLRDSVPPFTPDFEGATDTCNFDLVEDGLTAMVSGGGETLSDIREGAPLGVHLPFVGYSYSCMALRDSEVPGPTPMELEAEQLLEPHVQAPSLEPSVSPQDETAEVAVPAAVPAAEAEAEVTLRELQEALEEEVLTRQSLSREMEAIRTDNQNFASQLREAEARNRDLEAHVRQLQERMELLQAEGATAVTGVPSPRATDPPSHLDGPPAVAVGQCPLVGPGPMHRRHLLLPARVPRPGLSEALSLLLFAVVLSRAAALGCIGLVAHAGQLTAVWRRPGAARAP

Calls of active or inactive are those of the source. The rule behind the calls is not given here.

In general, IC50 refers to the concentration that gives 50% inhibition. One may read the inhibition as the change of the read-out against control, counted positive when it falls. As usually defined, the inhibition in vivo is the percentage by which the read-out fell short of the control.

Chain of Ephrin type-B receptor 3 (Homo sapiens) (P54753 whole entry, the tested form may be a part): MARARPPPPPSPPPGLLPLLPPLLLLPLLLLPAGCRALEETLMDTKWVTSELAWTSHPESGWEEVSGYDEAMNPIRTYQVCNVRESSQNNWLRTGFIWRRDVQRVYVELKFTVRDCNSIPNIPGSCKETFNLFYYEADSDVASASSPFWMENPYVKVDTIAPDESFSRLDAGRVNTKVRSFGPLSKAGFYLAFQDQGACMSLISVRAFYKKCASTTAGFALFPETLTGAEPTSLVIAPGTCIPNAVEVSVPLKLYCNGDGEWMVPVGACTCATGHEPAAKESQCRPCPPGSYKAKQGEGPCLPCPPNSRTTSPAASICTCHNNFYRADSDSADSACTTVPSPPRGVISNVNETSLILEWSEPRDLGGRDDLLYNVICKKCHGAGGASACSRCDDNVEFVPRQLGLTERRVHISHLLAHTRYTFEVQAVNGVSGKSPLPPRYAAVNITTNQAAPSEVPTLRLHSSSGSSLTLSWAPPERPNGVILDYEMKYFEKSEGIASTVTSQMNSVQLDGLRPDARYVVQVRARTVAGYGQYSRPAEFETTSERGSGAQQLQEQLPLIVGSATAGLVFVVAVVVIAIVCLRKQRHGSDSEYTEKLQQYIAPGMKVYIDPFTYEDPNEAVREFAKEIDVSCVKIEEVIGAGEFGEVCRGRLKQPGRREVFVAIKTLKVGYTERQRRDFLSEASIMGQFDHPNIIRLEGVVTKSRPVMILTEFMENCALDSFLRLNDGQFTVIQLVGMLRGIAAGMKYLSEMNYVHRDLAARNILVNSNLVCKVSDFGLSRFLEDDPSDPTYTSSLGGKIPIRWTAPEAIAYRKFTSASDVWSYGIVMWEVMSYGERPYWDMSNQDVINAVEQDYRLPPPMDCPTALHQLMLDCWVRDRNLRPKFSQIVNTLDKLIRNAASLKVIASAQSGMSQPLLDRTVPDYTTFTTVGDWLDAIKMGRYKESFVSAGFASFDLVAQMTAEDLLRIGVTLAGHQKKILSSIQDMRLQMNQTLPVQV
Chain of Receptor-interacting serine/threonine-protein kinase 2 (Homo sapiens) (O43353 whole entry, the tested form may be a part): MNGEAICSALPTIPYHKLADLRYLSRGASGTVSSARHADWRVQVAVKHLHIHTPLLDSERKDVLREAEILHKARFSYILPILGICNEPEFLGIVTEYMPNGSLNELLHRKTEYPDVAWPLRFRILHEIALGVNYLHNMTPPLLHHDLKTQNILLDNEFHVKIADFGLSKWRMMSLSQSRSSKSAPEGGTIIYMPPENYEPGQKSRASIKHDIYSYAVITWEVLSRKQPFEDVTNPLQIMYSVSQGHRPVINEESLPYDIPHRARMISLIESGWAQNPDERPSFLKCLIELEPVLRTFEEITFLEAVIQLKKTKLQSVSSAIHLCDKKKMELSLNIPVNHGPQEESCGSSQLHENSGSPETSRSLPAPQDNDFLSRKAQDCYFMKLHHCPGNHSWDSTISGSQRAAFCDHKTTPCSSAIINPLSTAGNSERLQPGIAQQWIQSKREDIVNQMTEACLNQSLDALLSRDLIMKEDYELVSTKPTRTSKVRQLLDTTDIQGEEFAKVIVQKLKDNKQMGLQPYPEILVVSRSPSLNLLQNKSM
Chain of Serine/threonine-protein kinase 3 (Homo sapiens) (Q13188 whole entry, the tested form may be a part): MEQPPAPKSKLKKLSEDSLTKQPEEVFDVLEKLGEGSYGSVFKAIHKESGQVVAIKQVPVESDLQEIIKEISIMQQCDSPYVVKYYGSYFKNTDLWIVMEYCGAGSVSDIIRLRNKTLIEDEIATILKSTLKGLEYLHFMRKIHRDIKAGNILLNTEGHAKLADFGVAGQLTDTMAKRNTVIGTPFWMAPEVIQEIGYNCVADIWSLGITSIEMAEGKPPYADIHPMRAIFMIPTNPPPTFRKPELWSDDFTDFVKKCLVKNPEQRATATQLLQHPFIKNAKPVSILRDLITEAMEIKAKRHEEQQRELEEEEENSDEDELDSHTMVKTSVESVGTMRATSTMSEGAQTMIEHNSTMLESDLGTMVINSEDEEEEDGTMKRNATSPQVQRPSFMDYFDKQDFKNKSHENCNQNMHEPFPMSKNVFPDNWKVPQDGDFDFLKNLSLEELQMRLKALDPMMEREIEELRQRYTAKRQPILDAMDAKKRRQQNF
Chain of Macrophage colony-stimulating factor 1 receptor (P07333 whole entry, the tested form may be a part): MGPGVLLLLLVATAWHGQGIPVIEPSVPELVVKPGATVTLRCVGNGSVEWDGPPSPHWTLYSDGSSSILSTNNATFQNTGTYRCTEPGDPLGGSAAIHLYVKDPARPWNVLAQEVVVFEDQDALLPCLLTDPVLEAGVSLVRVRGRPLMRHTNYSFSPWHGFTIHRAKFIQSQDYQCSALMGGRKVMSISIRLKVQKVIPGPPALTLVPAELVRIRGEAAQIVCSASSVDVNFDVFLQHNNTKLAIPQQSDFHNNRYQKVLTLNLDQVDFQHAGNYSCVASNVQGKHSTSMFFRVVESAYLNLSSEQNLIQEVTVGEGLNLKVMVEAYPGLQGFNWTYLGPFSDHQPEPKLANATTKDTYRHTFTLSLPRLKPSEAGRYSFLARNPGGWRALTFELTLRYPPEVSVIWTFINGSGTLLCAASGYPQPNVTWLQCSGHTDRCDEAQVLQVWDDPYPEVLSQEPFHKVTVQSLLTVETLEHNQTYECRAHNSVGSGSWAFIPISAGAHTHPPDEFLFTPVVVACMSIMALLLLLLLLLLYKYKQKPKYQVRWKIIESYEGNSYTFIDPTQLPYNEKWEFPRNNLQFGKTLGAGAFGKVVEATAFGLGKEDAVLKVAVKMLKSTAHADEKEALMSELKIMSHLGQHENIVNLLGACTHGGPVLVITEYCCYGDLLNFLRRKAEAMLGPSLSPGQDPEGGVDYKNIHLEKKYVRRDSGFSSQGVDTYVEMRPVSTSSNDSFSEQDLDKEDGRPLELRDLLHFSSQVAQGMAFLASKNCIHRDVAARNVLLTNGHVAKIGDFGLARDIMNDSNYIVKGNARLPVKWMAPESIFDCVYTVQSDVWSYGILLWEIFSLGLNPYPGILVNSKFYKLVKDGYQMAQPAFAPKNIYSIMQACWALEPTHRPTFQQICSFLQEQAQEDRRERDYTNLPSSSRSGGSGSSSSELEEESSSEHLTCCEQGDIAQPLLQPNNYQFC
Chain of Serine/threonine-protein kinase 16 (O75716 whole entry, the tested form may be a part): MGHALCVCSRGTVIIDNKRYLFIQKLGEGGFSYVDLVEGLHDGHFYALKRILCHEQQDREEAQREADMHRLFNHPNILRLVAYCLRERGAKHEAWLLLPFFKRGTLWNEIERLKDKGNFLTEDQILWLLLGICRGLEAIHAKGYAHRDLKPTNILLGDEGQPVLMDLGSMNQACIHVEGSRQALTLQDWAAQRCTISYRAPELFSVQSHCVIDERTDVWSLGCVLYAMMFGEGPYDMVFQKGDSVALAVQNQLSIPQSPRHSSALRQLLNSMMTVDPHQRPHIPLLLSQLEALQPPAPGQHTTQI

On to `CC(C)n1nc(-c2cnc(N)c(OC(F)(F)F)c2)cc1[C@H]1[C@@H]2CN(C3COC3)C[C@@H]21`, for which the 50% inhibitory concentration (IC50) in [1] amounted to 1520 nM; in [5] it was 673 nM; in assay [13] it was 129 nM. Also, the inhibition was 34.2% in [2]; -5.9% in assay [3]; 10.1% in [4]; 4.6% in assay [6]; 3.5% in [7]; -3.4% in [10]. The inhibition in vivo at 15 mg/kg in [8] came out at 42%. Further, the inhibition entry in [9] and in assay [12] was “Active” in each case. The result in assay [11] was Active.
With `Nc1ncc(-c2cc([C@H]3[C@@H]4CN(C5COC5)C[C@@H]43)n(CC3CC3)n2)cc1C(F)(F)F`, the inhibition in assay [2] was found to be 41.4%; in assay [14], 12.4%; in assay [4], 0%; in [6], 10%; in assay [15], 7.1%; in [17], 0.7%. The IC50 came out at 1220 nM in assay [16], 665 nM in assay [18] and 1380 nM in assay [19].
